In ChEMBL document CHEMBL2034868, “Synthesis of methoxylated goniothalamin, aza-goniothalamin and γ-pyrones and their in vitro evaluation against human cancer cells” (Bioorg Med Chem, 2012):

Assays:
[1] = tested on: NCI-H460; experiment: Growth inhibition of human NCI-H460 cells after 48 hrs by sulforhodamine B assay; format: functional
Procedure, shortened: (§1)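 Cells in 96-well plates were exposed for 48 h at 37 °C in 5% CO2 to compounds at 0.25, 2.5, 25 and […] in DMSO/RPMI. Doxorubicin was the positive control at […]. Cells were then fixed with 50% trichloroacetic acid and stained with sulforhodamine B, with protein read at 540 nm. TGI (the concentration where T = T0) was taken by non-linear regression of each cell line's concentration-response curve.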

[2] = tested on: HT-29; experiment: Growth inhibition of human HT-29 cells after 48 hrs by sulforhodamine B assay; format: functional; procedure, shortened: as §1
[3] = tested on: OVCAR-3; experiment: Growth inhibition of human OVCAR3 cells after 48 hrs by sulforhodamine B assay; format: functional; procedure, shortened: as §1
[4] = tested on: 786-0; experiment: Growth inhibition of human 786-0 cells after 48 hrs by sulforhodamine B assay; format: functional; procedure, shortened: as §1
[5] = tested on: MCF7; experiment: Growth inhibition of human MCF7 cells after 48 hrs by sulforhodamine B assay; format: functional; procedure, shortened: as §1
[6] = Growth inhibition of human NCI/ADR cells after 48 hrs by sulforhodamine B assay; format: functional; procedure, shortened: as §1
[7] = tested on: U-251; experiment: Growth inhibition of human U251 cells after 48 hrs by sulforhodamine B assay; format: functional; procedure, shortened: as §1
[8] = Growth inhibition of human HaCaT cells after 48 hrs by sulforhodamine B assay; format: cell-based; procedure, shortened: as §1

Structure (SMILES) | GI [1] [µM] | GI [2] [µM] | GI [3] [µM] | GI [4] [µM] | GI [5] [µM] | GI [6] [µM] | GI [7] [µM] | TGI at 48 h [8] [µM]
COc1cc(OC)c(OC)cc1/C=C/C1CC=CC(=O)N1 (stereo unspecified) | >864.1 | >864.1 | >864.1 | >864.1 | >864.1 | >864.1 | >864.1 | > 864
COc1ccc(C2CC(=O)C(I)=CO2)cc1 (stereo unspecified) | 74.6 | 24.4 | 38.2 | 27 | 43.2 | 39.7 | 24.4 | 53.3
O=c1ccoc(/C=C/c2ccccc2)c1 | 508.5 | 344.1 | 545.5 | 409.9 | 691.1 | 514.2 | 285.4 | 711
O=C1C=CCC(/C=C/c2ccccc2C(F)(F)F)N1 (stereo unspecified) | 194.7 | 195.4 | 329.3 | 123.4 | 120.2 | 40.6 | 69.9 | 249
O=C1C=COC(/C=C/c2ccc(C(F)(F)F)cc2)C1 (stereo unspecified) | 95.6 | 33.3 | 58.2 | 39.6 | 41.2 | 51.6 | 38.6 | 123
COc1ccc(-c2cc(=O)cco2)cc1 | >1236.3 | >1236.3 | >1236.3 | >1236.3 | >1236.3 | >1236.3 | >1236.3 | > 1240
COc1ccc(/C=C/C2CC(=O)C=CO2)cc1 (stereo unspecified) | 149.4 | 203.9 | 87.4 | 191.5 | 155.5 | 239.3 | 151.9 | 144
COc1ccc(/C=C/C2CC=CC(=O)O2)c(OC)c1 (racemic) | 6 | 6.6 | 5.6 | 4.1 | 5.4 | 8.8 | 4.6 | 15.8
COc1cc(/C=C/C2CC=CC(=O)N2)cc(OC)c1OC (stereo unspecified) | >864.1 | >864.1 | >864.1 | >864.1 | >864.1 | >864.1 | >864.1 | > 864
COc1ccc(/C=C/c2cc(=O)cco2)cc1 | 606.1 | 379.2 | 327.9 | 376.8 | 395.9 | 309.9 | 278.4 | 710
COc1cc(/C=C/C2CC=CC(=O)O2)cc(OC)c1OC (racemic) | 28.8 | 18.8 | 44.9 | 18.5 | 15.3 | 35.1 | 25.1 | 21.6
COc1ccc(/C=C/C2CC=CC(=O)O2)cc1 (racemic) | 28.3 | 33.7 | 61.5 | 21.6 | 25.5 | 17.3 | 20.6 | 58.8
COc1ccc(/C=C/C2CC=CC(=O)N2)cc1 (stereo unspecified) | >1090.4 | >1090.4 | 786.8 | >1090.4 | >1090.4 | 841.7 | 981.3 | > 1090
COc1ccc(/C=C/C2CC(=O)C=CO2)cc1OC (stereo unspecified) | 89.6 | 123.2 | 74.3 | 145.1 | 130.2 | 145.8 | 86.9 | 134
O=C1C=CCC(/C=C/c2ccccc2C(F)(F)F)O1 (racemic) | 241.5 | 71.7 | 295.6 | 52.3 | 50.4 | 75.5 | 43.4 | 82.7
O=C1C=COC(/C=C/c2ccccc2)C1 (stereo unspecified) | 82.4 | 123.6 | 58.2 | 138.2 | 152.6 | 105.3 | 121.8 | 126

Structure (SMILES) | GI [1] [µM] | GI [2] [µM] | GI [3] [µM] | GI [4] [µM] | GI [5] [µM] | GI [6] [µM] | GI [7] [µM] | TGI at 48 h [8] [µM]
O=C1C=COC(/C=C/c2ccc3c(c2)OCO3)C1 (stereo unspecified) | 147.4 | 126.9 | 101.7 | 104.1 | 81.4 | 186.8 | 77 | 145
COc1cc(OC)c(OC)cc1/C=C/C1CC=CC(=O)O1 (racemic) | 9.8 | 15.9 | 7.2 | 6 | 3.8 | 9.4 | 11.5 | 46.9
COc1ccc(/C=C/c2cc(=O)cco2)cc1OC | 545.5 | 806.7 | 540.2 | 635.4 | 953.6 | 407.9 | 338.9 | 690
O=C1C=CC[C@H](/C=C/c2ccccc2)O1 [GONIOTHALAMIN] | 13.6 | 13.9 | 14.2 | 14.8 | 12.7 | 8 | 13.7 | 27.7
COc1cc(/C=C/C2CC(=O)C=CO2)cc(OC)c1OC (stereo unspecified) | 127.3 | 134.5 | 85.4 | 125 | 149.4 | 223.2 | 101.8 | 155
COc1cccc2c1C(=O)c1c(O)c3c(c(O)c1C2=O)C[C@@](O)(C(=O)CO)C[C@@H]3O[C@H]1C[C@H](N)[C@H](O)[C@H](C)O1 [DOXORUBICIN] | 1.3 | 13.9 | 6.3 | 2.1 | 3.7 | 13.5 | 2.4 | 0.8
O=C1C=CCC(/C=C/c2ccc(C(F)(F)F)cc2)O1 (racemic) | 476.9 | 36.2 | 167.2 | 44.5 | 51 | 54.8 | 36.8 | 69.7
COc1ccc(/C=C/C2CC=CC(=O)N2)c(OC)c1 (stereo unspecified) | >964.1 | >964.1 | >964.1 | >964.1 | >964.1 | >964.1 | >964.1 | > 964
COc1cc(/C=C/C2CC=CC(=O)N2)cc(OC)c1 (stereo unspecified) | 145.5 | 196.6 | 232.1 | 173.4 | 146.4 | 203.2 | 169.9 | 212
COc1ccc(C2CC(=O)C=CO2)cc1 (stereo unspecified) | 192.8 | 203.4 | 248.6 | 197 | 172.9 | 419.6 | 226.1 | 264
O=C1C=CCC(/C=C/c2ccc(C(F)(F)F)cc2)N1 (stereo unspecified) | 150.4 | 139.2 | 126 | 127.8 | 149.5 | 71.8 | 130.3 | 174
COc1ccc(/C=C/C2CC=CC(=O)O2)cc1OC (racemic) | 14.6 | 17.2 | 16.8 | 10.9 | 7.8 | 11.6 | 23.9 | 63
COc1ccc(C2CC(=O)C(Br)=CO2)cc1 (stereo unspecified) | 117.7 | 69 | 113.5 | 33.4 | 42.2 | 52.9 | 46.4 | 164
O=C1C=CCC(/C=C/c2ccccc2)N1 (stereo unspecified) | 928.5 | 1195.8 | >1254.8 | >1254.8 | 607.4 | 966.6 | 797.6 | > 1250
COc1ccc(/C=C/C2CC=CC(=O)N2)cc1OC (stereo unspecified) | >964.1 | >964.1 | >964.1 | >964.1 | >964.1 | >964.1 | >964.1 | > 964
COc1cc(/C=C/C2CC=CC(=O)O2)cc(OC)c1 (racemic) | 9 | 8.2 | 19.1 | 10.6 | 9.5 | 8.9 | 8.1 | 8.8
